According to ChEMBL document CHEMBL1154190, “Development and screening of water-soluble analogues of progesterone and allopregnanolone in models of brain injury” (J Med Chem, 2009):

Experiments:
[1] = Solubility in phosphate buffered saline; type: physicochemical
Method in brief: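 Compound added in small portions to phosphate buffered saline at room temperature with stirring until a visible saturation end point; solubility reported as mg/mL.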

[2] = Inhibition of glutamate-induced excitotoxicity in rat E18 cells assessed as reduction in cell death at 5 uM pretreated for 24 hrs before glutamate challenge measured after 24 hrs by MTT assay; type: functional
Method in brief: (§1)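 Rat E18 primary cortical cells cultured 8-10 days in neurobasal medium, pretreated 24 h with compound (tested at 0.1-80 μM, DMSO <5 μL/mL medium), then glutamate 0.5 μM (in PBS pH 7.4) added for a further 24 h with compound still present. Viability by MTT formazan photometry; reduction in cell death vs glutamate-only control, mean ± SEM, ANOVA/Dunnett, p < 0.05.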

Rattus norvegicus = assay: Neuroprotective effect against traumatic brain injury-induced cerebral edema in rat assessed as decrease in edema level at 8 mg/kg administered intraperitoneally 1 hr post-TBI followed by second sc dose at 6 hrs post-TBI measured after 24 hrs relative to control; type: functional; parameters: scale not given: the % may be the effect or the level left; conditions: route intraperitoneal at 1 h, then subcutaneous at 6 h
Method in brief: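 Bilateral medial frontal cortex contusion made with a pneumatic impactor in rats under isoflurane (5% induction, 2% maintenance, N₂O/O₂), body temperature held with a heating blanket. Dosing: 8 mg/kg in 22.5% w/v 2-hydroxypropyl-β-cyclodextrin, IP at 1 h, then SC at 6 h. Sham and vehicle groups included. At 24 h, pentobarbital overdose; pericontusional tissue dried at 60 °C, 0.3 atm for 24 h. Water % = (wet−dry)/wet×100; decrease vs vehicle, mean ± SEM.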

[3] = Inhibition of glutamate-induced excitotoxicity in rat E18 cells assessed as reduction in cell death at 20 uM pretreated for 24 hrs before glutamate challenge measured after 24 hrs by MTT assay; type: functional
Method in brief: (§2)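 Rat E18 primary cortical neurons cultured 8-10 days in neurobasal medium, pretreated 24 h with compound (0.1-80 μM, DMSO, final DMSO <5 μL/mL), then glutamate 0.5 μM (in PBS pH 7.4) for 24 h with compound still present. Viability read by MTT formazan photometry; % reduction in cell death vs glutamate control, mean ± SEM, ANOVA with Dunnett's test.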

[4] = Inhibition of glutamate-induced excitotoxicity in rat E18 cells assessed as reduction in cell death at 10 uM pretreated for 24 hrs before glutamate challenge measured after 24 hrs by MTT assay; type: functional; method in brief: as §1
[5] = Inhibition of glutamate-induced excitotoxicity in rat E18 cells assessed as reduction in cell death at 80 uM pretreated for 24 hrs before glutamate challenge measured after 24 hrs by MTT assay; type: functional; method in brief: as §2
[6] = phosphate buffered saline, read-out: solubility

Row | SMILES | solubility [1, 6] [µg/mL] | inhibition at 5 µM [2] [%] | Activity (Rattus norvegicus) [%] | also measured
1 | CC(=O)[C@H]1CC[C@H]2[C@@H]3CCC4=C[C@@H](OC(=O)[C@H](C)N)CC[C@]4(C)[C@H]3CC[C@]12C.Cl | 3340 | 13 |  | 
2 | CC(=O)[C@H]1CC[C@H]2[C@@H]3CC[C@@H]4C[C@@H](OC(=O)[C@@H](N)C(C)C)CC[C@]4(C)[C@H]3CC[C@]12C.Cl | < 50 |  | 11 | 
3 | CC(=O)[C@H]1CC[C@H]2[C@@H]3CCC4=C/C(=N\OC(=O)[C@@H](N)C(C)C)CC[C@]4(C)[C@H]3CC[C@]12C.Cl | 15200 | 34 | 75 | 
4 | CC(=O)[C@H]1CC[C@H]2[C@@H]3CC[C@H]4C[C@H](OC(=O)[C@@H](N)C(C)C)CC[C@]4(C)[C@H]3CC[C@]12C.Cl | < 50 |  | 49 | 
5 | CC(=O)[C@H]1CC[C@H]2[C@@H]3CCC4=CC(=O)CC[C@]4(C)[C@H]3CC[C@]12C [PROGESTERONE] | < 50 | 4 | 60 | inhibition at 20 µM [3]: 42%
6 | CC(=O)[C@H]1CC[C@H]2[C@@H]3CC[C@@H]4C[C@H](OC(=O)[C@@H](N)C(C)C)CC[C@]4(C)[C@H]3CC[C@]12C.Cl | 300 |  | 31 | 
7 | CC(=O)[C@H]1CC[C@H]2[C@@H]3CCC4=C/C(=N/OC(=O)[C@@H](N)C(C)C)CC[C@]4(C)[C@H]3CC[C@]12C.Cl |  | 27 | 57 | solubility ([1]; buffer): 13000 µg/mL
8 | CC(C)[C@H](N)C(=O)O[C@@H](C)[C@H]1CC[C@H]2[C@@H]3CCC4=CC(=O)CC[C@]4(C)[C@H]3CC[C@]12C |  | 23 |  | inhibition at 10 µM [4]: 30%
9 | CC(=O)[C@H]1CC[C@H]2[C@@H]3CC[C@H]4C[C@@H](OC(=O)[C@@H](N)C(C)C)CC[C@]4(C)[C@H]3CC[C@]12C.Cl | < 50 |  | 40 | 
10 | CC(=O)[C@H]1CC[C@H]2[C@@H]3CCC4=C[C@@H](OC(=O)[C@@H](N)C(C)C)CC[C@]4(C)[C@H]3CC[C@]12C.Cl | 3850 | 8 |  | 
11 | CC(=O)[C@H]1CC[C@H]2[C@@H]3CCC4=C[C@@H](OC(=O)[C@@H]5CCCN5)CC[C@]4(C)[C@H]3CC[C@]12C.Cl | 1530 | 15 |  | 
12 | CC(=O)[C@H]1CC[C@H]2[C@@H]3CC[C@H]4C[C@H](O)CC[C@]4(C)[C@H]3CC[C@]12C [BREXANOLONE] | < 50 | -3 |  | inhibition at 80 µM [5]: 40%
13 | CC(=O)[C@H]1CC[C@H]2[C@@H]3CCC4=C[C@@H](OC(=O)[C@@H](N)Cc5c[nH]c6ccccc56)CC[C@]4(C)[C@H]3CC[C@]12C |  | 1 |  | 
14 | CC(=O)[C@H]1CC[C@H]2[C@@H]3CCC4=C[C@@H](OC(=O)[C@@H](N)Cc5ccccc5)CC[C@]4(C)[C@H]3CC[C@]12C.Cl | 610 |  |  | 
